Data set [1] can be described thus: Drug level in anaerobic culture broth of F344 rat cecal content treated with [14C]CS-1036 at 63.5 uCi/ml after 24 hrs at 35 degC by LC-MS/MS method. Format: ADME. The conditions noted are these: in vitro.
Data set [2] can be described thus: Drug level in anaerobic culture broth of monkey feces derived anaerobic culture broth treated with [14C]CS-1036 at 63.5 uCi/ml after 24 hrs at 35 degC by LC-MS/MS method. The conditions noted are these: cynomolgus monkey, in vivo.
A short description of data set [3]: Drug level in feces of F344 rat treated with [14C]CS-1036 by LC-MS/MS method. Format: ADME, tissue-based. To be noted: in vivo.
Data set [4] is described as follows: Drug distribution in cecum of F344 rat treated with [14C]CS-1036 at 1 mg/kg, po administered as single dose after 6 to 8 hrs by scintillation counting method. Type of data set: ADME, organism-based, Caecum. Also on record: dose 1 mg/kg, route oral. The conditions noted are these: in vivo.
Another data set concerns Intestine. Put plainly: Drug distribution in intestine of F344 rat treated with [14C]CS-1036 at 1 mg/kg, po administered as single dose after 2 to 8 hrs by scintillation counting method. Type of data set: ADME, organism-based. Further details: dose 1 mg/kg, route oral. To be noted: in vivo.
The nature of data set [5]: Drug excretion in feces of cynomolgus monkey treated with [14C]CS-1036 at 3 mg/kg, po administered as single dose after 48 hrs by scintillation counting method. The conditions noted are these: in vivo.
The nature of data set [6]: Drug level in anaerobic culture broth of human feces derived anaerobic culture broth treated with [14C]CS-1036 at 63.5 uCi/ml after 24 hrs at 35 degC by LC-MS/MS method. Format: ADME, tissue-based.
The next data set concerns Stomach. Briefly: Drug distribution in stomach of F344 rat treated with [14C]CS-1036 at 1 mg/kg, po administered as single dose after 2 to 8 hrs by scintillation counting method. Further details: dose 1 mg/kg, route oral. Format: ADME, organism-based. The conditions noted are these: in vivo.
A short description of data set [7]: Drug distribution in cecum of F344 rat treated with [14C]CS-1036 at 1 mg/kg, po administered as single dose by scintillation counting method. Also on record: dose 1 mg/kg, route oral. The conditions noted are these: in vivo, TDE = time-dependent effect. Format: ADME, organism-based, Caecum. In outline:
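[14C]-labelled drug (1 mg/kg, 42.4 µCi/kg) was given orally to fasted F344 rats (148–168 g, n = 3). Contents of stomach, duodenum+jejunum, ileum and cecum were washed out with water at 0.5–8 h, homogenized, solubilized and counted by liquid scintillation. Results are % of dose, mean ± S.D.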

A short description of data set [8]: Drug excretion in urine of cynomolgus monkey treated with [14C]CS-1036 at 3 mg/kg, po administered as single dose after 48 hrs by scintillation counting method. The conditions noted are these: in vivo.
Data set [9] can be described thus: Oral bioavailability in rat at 10 mg/kg. Type of data set: ADME, organism-based. The conditions noted are these: in vivo.
Data set [10] can be described thus: Drug level in urine of F344 rat treated with [14C]CS-1036 by LC-MS/MS method. The conditions noted are these: in vivo. Type of data set: ADME, tissue-based.
The subject of data set [11] is Cynomolgus monkey. Briefly: Drug level in cynomolgus monkey treated with 10 mg/kg, po CS-1036 administered as single dose assessed as ratio of molar based AUClast by LC-MS/MS method relative to CS-1036. Type of data set: ADME, organism-based, Macaca fascicularis. Also on record: dose 10 mg/kg, route oral. The conditions noted are these: in vivo.
Data set [12] deals with Cynomolgus monkey. Briefly: Drug level in cynomolgus monkey treated with 1 mg/kg, po CS-1036 administered as single dose assessed as ratio of molar based AUClast by LC-MS/MS method relative to CS-1036. Also on record: dose 1 mg/kg, route oral. The conditions noted are these: in vivo. Format: ADME, organism-based, Macaca fascicularis.
Data set [13] has as its system Rattus norvegicus. Briefly: Drug level in F344 rat treated with 3 mg/kg, po CS-1036 administered as single dose assessed as ratio of molar based AUClast by LC-MS/MS method relative to CS-1036. Format: ADME, organism-based. Also on record: dose 3 mg/kg, route oral. The conditions noted are these: in vivo.
Data set [14] relates to Rattus norvegicus. Put plainly: Drug level in F344 rat treated with 0.3 mg/kg, po CS-1036 administered as single dose assessed as ratio of molar based AUClast by LC-MS/MS method relative to CS-1036. The conditions noted are these: in vivo. Type of data set: ADME, organism-based. Also on record: dose 0.3 mg/kg, route oral.
A short description of data set [15]: Drug distribution in cecum of F344 rat treated with [14C]CS-1036 at 1 mg/kg, po administered as single dose after 8 hrs by scintillation counting method. Format: ADME, organism-based, Caecum. Further details: dose 1 mg/kg, route oral. To be noted: in vivo.
The nature of data set [16]: Drug level in urine of po dosed monkey treated with [14C]CS-1036 by LC-MS/MS method. To be noted: cynomolgus monkey, in vivo.
Data set [17] concerns Rattus norvegicus. Briefly: Drug level in F344 rat treated with 3 mg/kg, iv CS-1036 administered as single dose assessed as ratio of molar based AUClast by LC-MS/MS method relative to CS-1036. The conditions noted are these: in vivo. Format: ADME, organism-based. Further details: dose 3 mg/kg, route intravenous.
The subject of data set [18] is Rattus norvegicus. Briefly: Drug level in F344 rat treated with 10 mg/kg, iv CS-1036 administered as single dose assessed as ratio of molar based AUClast by LC-MS/MS method relative to CS-1036. To be noted: in vivo. Also on record: dose 10 mg/kg, route intravenous. Format: ADME, organism-based.
Data set [19] has as its system Rattus norvegicus. Put plainly: Drug level in F344 rat treated with 10 mg/kg, po CS-1036 administered as single dose assessed as ratio of molar based AUClast by LC-MS/MS method relative to CS-1036. Type of data set: ADME, organism-based. Also on record: dose 10 mg/kg, route oral. To be noted: in vivo.
Data set [20] is described as follows: Drug excretion in urine of F344 rat treated with [14C]CS-1036 at 1 mg/kg, po administered as single dose after 24 hrs by scintillation counting method. Further details: dose 1 mg/kg, route oral. Type of data set: ADME, organism-based. To be noted: in vivo.
Data set [21] is described as follows: Cmax in rat at 10 mg/kg, po. Format: ADME, organism-based. Also on record: dose 10 mg/kg, route oral. To be noted: in vivo.
For another data set, the species on record is Mus musculus. Put plainly: Inhibition of glycogen phosphorylase in ob/ob mouse. Format: functional, organism-based.
Data set [22] in a line: Drug level in urine of po dosed F344 rat treated with [14C]CS-1036 by LC-MS/MS method. The conditions noted are these: in vivo. Type of data set: ADME, organism-based.
For data set [23], the system named is Rattus norvegicus. Put plainly: Drug level in F344 rat treated with 1 mg/kg, po CS-1036 administered as single dose assessed as ratio of molar based AUClast by LC-MS/MS method relative to CS-1036. Format: ADME, organism-based. Further details: dose 1 mg/kg, route oral. The conditions noted are these: in vivo.
In data set [24] the test system is Cynomolgus monkey. Put plainly: Drug level in cynomolgus monkey treated with 3 mg/kg, po CS-1036 administered as single dose assessed as ratio of molar based AUClast by LC-MS/MS method relative to CS-1036. The conditions noted are these: in vivo. Format: ADME, organism-based, Macaca fascicularis. Also on record: dose 3 mg/kg, route oral.
Data set [25] can be described thus: Drug metabolism in anaerobic culture broth of F344 rat cecal content assessed as N-acetyl [14C]CS-1036 formation at 63.5 uCi/ml after 24 hrs at 35 degC by LC-MS/MS method. Format: ADME.

The source of these data is ChEMBL document CHEMBL3526127, “Absorption, elimination, and metabolism of CS-1036, a novel α-amylase inhibitor in rats and monkeys, and the relationship between gastrointestinal distribution and suppression of glucose absorption” (Drug Metab Dispos, 2013).

Regarding `CC(=O)N1C[C@@H](O)[C@H](O)[C@H]1CO`, the Drug metabolism result in data set [1] was “metabolite_detected”; in data set [2], “metabolite_detected”; in data set [3], “metabolite_detected”; in the data set on Intestine it was “metabolite_not_detected”; in data set [6] it was “metabolite_detected”; with Stomach it was “metabolite_not_detected”. The compound further showed a Drug uptake in data set [4] of 1.7%. Moreover, the Drug excretion in data set [5] came out at 17.8%.
As for `OC[C@H]1NC[C@@H](O)[C@@H]1O`, the Drug uptake result in data set [7] is “tde”; in the data set with Cynomolgus monkey [11], 62.5%; with Cynomolgus monkey [12], 60.8%; in the data set with Rattus norvegicus [13] it was 49.9%; in the data set on Rattus norvegicus [14], 22.1%; in data set [15], 7.1%. Moreover, the Drug uptake in the data set on Rattus norvegicus [17] is on record as 0.00672%; in the data set with Intestine it was less than 1%; in the data set with Rattus norvegicus [18] it was 0.0172%; with Rattus norvegicus [19], 32.2%; with Stomach it was less than 1%; with Rattus norvegicus [23], 73.4%. For the same compound, the Drug uptake in the data set on Cynomolgus monkey [24] turned out to be 83.5%. Besides, the Drug metabolism entry in [1], in [10], in data set [2], in data set [3], in data set [16] and in data set [6] was “metabolite_detected” each time. The Drug metabolism entry in [22] is reported as “metabolite_detected”. The values for the Drug excretion in [8], in data set [5] and in data set [20] were 2.2%, 9.7% and 5.3%, respectively. Moreover, in data set [9], the bioavailability (as a rule, the share of a dose that reaches the circulation, judged against a reference dose that is usually intravenous) amounted to 89%. For the same compound, in data set [21], the Cmax (commonly the maximum level reached in the sampled fluid or tissue) was less than 300 nM. The affinity in the data set listed under Mus musculus, expressed as Ki, was 392 nM.
As to `CC(=O)N1C[C@@H](O)[C@H](O[C@H]2O[C@H](CO)[C@@H](O[C@@H]3O[C@H](C)[C@@H](O)[C@H](O)[C@H]3O)[C@H](O)[C@H]2O)[C@H]1CO`, the Drug metabolism entry in data set [1] and in [25] was “metabolite_detected” throughout.
